Test results reported in ChEMBL document CHEMBL3352430, “4-Aminopyridyl-based CYP51 inhibitors as anti-Trypanosoma cruzi drug leads with improved pharmacokinetic profile and in vivo potency” (J Med Chem, 2014).
Calls of active or inactive are those of the source. The rule behind the calls is not given here.

Columns and labels:
[1] = AUClast in mouse at 50 mg/kg, po in 20% HP-beta-CD; type: ADME, organism-based, Plasma; set-up: time 0 - last, dose 50 mg/kg, route oral; conditions: plasma
Outline: (§1)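 Female Swiss Webster mice, 8 weeks old, given one oral gavage dose of 50 mg/kg as a 10 mg/mL preparation in the named vehicle (20% HPβCD suspension or 20% Kolliphor). Plasma sampled at about 0.25, 0.5, 1, 2, 4, 6, 8, 12 and 24 h, n = 3 per time point. Protein precipitated with 5 volumes acetonitrile, filtered, then LC-MS/MS. Values are averages of three mice.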

[2] = Tmax in mouse at 50 mg/kg, po in 20% Kolliphor; type: ADME, organism-based; set-up: dose 50 mg/kg, route oral; conditions: in vivo; outline: as §1
Liver [3] = experiment: Drug uptake in mouse liver at 50 mg/kg, po in 20% Kolliphor measured at 8 hrs post dose; type: ADME, organism-based; set-up: dose 50 mg/kg, route oral; conditions: in vivo
Outline: (§2)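 Female Swiss Webster mice, 8 weeks old, given a single 50 mg/kg oral gavage dose in 20% HPβCD or 20% Kolliphor. Tissues taken from three mice at 2 and 8 h post dose. Homogenized by probe sonication in PBS (1:4 w/v), protein precipitated with acetonitrile, and compound measured by LC-MS/MS in μM.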

Lung [4] = experiment: Drug uptake in mouse lung at 50 mg/kg, po in 20% HP-beta-CD measured at 8 hrs post dose; type: ADME, organism-based; set-up: dose 50 mg/kg, route oral; conditions: in vivo; outline: as §2
C2C12 = experiment: Cytotoxicity against mouse C2C12 cells up to 10 uM; type: cell-based
Outline: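 Mouse C2C12 myoblasts infected with T. cruzi CA-I/72, then exposed at 24 h postinfection to compound at 10 μM down to 5 pM in 5-fold steps for 72 h at 37 °C. Cells fixed in paraformaldehyde, stained with DAPI and scored by automated imaging. Triplicate wells; uninfected and infected untreated wells as controls.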

[5] = Drug uptake in mouse skeletal muscle at 50 mg/kg, po in 20% Kolliphor measured at 8 hrs post dose; type: ADME, organism-based, Muscle tissue; set-up: dose 50 mg/kg, route oral; conditions: in vivo; outline: as §2
[6] = Clearance in mouse at 50 mg/kg, po in 20% HP-beta-CD; type: ADME, organism-based; set-up: dose 50 mg/kg, route oral; conditions: in vivo; outline: as §1
[7] = Clearance in mouse at 50 mg/kg, po in 20% Kolliphor; type: ADME, organism-based; set-up: dose 50 mg/kg, route oral; conditions: in vivo; outline: as §1
Liver [8] = experiment: Drug uptake in mouse liver at 50 mg/kg, po in 20% HP-beta-CD measured at 8 hrs post dose; type: ADME, organism-based; set-up: dose 50 mg/kg, route oral; conditions: in vivo; outline: as §2
Heart [9] = experiment: Drug uptake in mouse heart at 50 mg/kg, po in 20% Kolliphor measured at 8 hrs post dose; type: ADME, organism-based; set-up: dose 50 mg/kg, route oral; conditions: in vivo; outline: as §2
[10] = Half life in mouse at 50 mg/kg, po in 20% Kolliphor; type: ADME, organism-based; set-up: dose 50 mg/kg, route oral; conditions: in vivo; outline: as §1
Trypanosoma cruzi [11] = experiment: Antitrypanosomal activity against Trypanosoma cruzi Y luc infected in mouse assessed as inhibition of parasitemia at 25 mg/kg, po bid in 20% HP-beta-CD administered for 4 consecutive days starting on day 3 of infection measured on day 7 post infection relative to vehicle-treated control; type: functional, organism-based; set-up: dose 25 mg/kg
Outline: (§3)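 Female Swiss Webster mice, 8 weeks old, infected ip with 10^5 T. cruzi Y luc trypomastigotes. Only mice with detectable luminescence on day 3 were treated. Compound given by oral gavage bid for four days, as a suspension in 20% HPβCD or a solution in 20% Kolliphor, five mice per group. Vehicle group and benznidazole 50 mg/kg served as controls. On day 7, mice were injected ip with 150 mg/kg d-luciferin and imaged after 5 min under isoflurane. Percent inhibition calculated against untreated mice; two-tailed paired t test.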

[12] = Drug uptake in mouse fat at 50 mg/kg, po in 20% Kolliphor measured at 8 hrs post dose; type: ADME, organism-based, Adipose tissue; set-up: dose 50 mg/kg, route oral; conditions: in vivo; outline: as §2
Mus musculus [13] = experiment: Toxicity in mouse assessed as mobility issues at 12.5 to 50 mg/kg, po bid in 20% HP-beta-CD; type: organism-based; set-up: dose 12.5-50 mg/kg, route oral; conditions: in vivo
Outline: (§4)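 Mice in the four-day oral treatment study were given compound bid by gavage in 20% HPβCD or 20% Kolliphor. They were watched for weight loss, mobility problems and changes in appearance throughout dosing.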

Intestine [14] = experiment: Drug uptake in mouse intestine at 50 mg/kg, po in 20% Kolliphor measured at 8 hrs post dose; type: ADME, organism-based; set-up: dose 50 mg/kg, route oral; conditions: in vivo; outline: as §2
Lung [15] = experiment: Drug uptake in mouse lung at 50 mg/kg, po in 20% Kolliphor measured at 8 hrs post dose; type: ADME, organism-based; set-up: dose 50 mg/kg, route oral; conditions: in vivo; outline: as §2
[16] = Drug uptake in mouse skeletal muscle at 50 mg/kg, po in 20% HP-beta-CD measured at 8 hrs post dose; type: ADME, organism-based, Muscle tissue; set-up: dose 50 mg/kg, route oral; conditions: in vivo; outline: as §2
Trypanosoma cruzi [17] = experiment: Antitrypanosomal activity against Trypanosoma cruzi Y luc infected in mouse assessed as inhibition of parasitemia at 50 mg/kg, po bid in 20% Kolliphor administered for 4 consecutive days starting on day 3 of infection measured on day 7 post infection relative to vehicle-treated control; type: functional; outline: as §3
[18] = Drug uptake in mouse fat at 50 mg/kg, po in 20% HP-beta-CD measured at 8 hrs post dose; type: ADME, organism-based, Adipose tissue; set-up: dose 50 mg/kg, route oral; conditions: in vivo; outline: as §2
Mus musculus [19] = experiment: Toxicity in mouse assessed as mobility issues at 12.5 to 50 mg/kg, po bid in 20% Kolliphor; type: organism-based; set-up: dose 12.5-50 mg/kg, route oral; conditions: in vivo; outline: as §4
[20] = Tmax in mouse at 50 mg/kg, po in 20% HP-beta-CD; type: ADME, organism-based; set-up: dose 50 mg/kg, route oral; conditions: in vivo; outline: as §1
[21] = Cmax in mouse at 50 mg/kg, po in 20% HP-beta-CD; type: ADME, organism-based; set-up: dose 50 mg/kg, route oral; conditions: in vivo; outline: as §1
Intestine [22] = experiment: Drug uptake in mouse intestine at 50 mg/kg, po in 20% HP-beta-CD measured at 8 hrs post dose; type: ADME, organism-based; set-up: dose 50 mg/kg, route oral; conditions: in vivo; outline: as §2
Mus musculus [23] = experiment: Toxicity in mouse assessed as change in appearance at 12.5 to 50 mg/kg, po bid in 20% Kolliphor; type: organism-based; set-up: dose 12.5-50 mg/kg, route oral; conditions: in vivo; outline: as §4
[24] = AUClast in mouse at 50 mg/kg, po in 20% Kolliphor; type: ADME, organism-based; set-up: time 0 - last, dose 50 mg/kg, route oral; conditions: plasma; outline: as §1
Mus musculus [25] = experiment: Toxicity in mouse assessed as weight loss at 12.5 to 50 mg/kg, po bid in 20% Kolliphor; type: organism-based; set-up: dose 12.5-50 mg/kg, route oral; conditions: in vivo; outline: as §4
Heart [26] = experiment: Drug uptake in mouse heart at 50 mg/kg, po in 20% HP-beta-CD measured at 8 hrs post dose; type: ADME, organism-based; set-up: dose 50 mg/kg, route oral; conditions: in vivo; outline: as §2
Mus musculus [27] = experiment: Toxicity in mouse assessed as change in appearance at 12.5 to 50 mg/kg, po bid in 20% HP-beta-CD; type: organism-based; set-up: dose 12.5-50 mg/kg, route oral; conditions: in vivo; outline: as §4
[28] = Half life in mouse at 50 mg/kg, po in 20% HP-beta-CD; type: ADME, organism-based; set-up: dose 50 mg/kg, route oral; conditions: in vivo; outline: as §1
Mus musculus [29] = experiment: Toxicity in mouse assessed as weight loss at 12.5 to 50 mg/kg, po bid in 20% HP-beta-CD; type: organism-based; set-up: dose 12.5-50 mg/kg, route oral; conditions: in vivo; outline: as §4
[30] = biological target: Sterol 14-alpha demethylase (Trypanosoma cruzi (strain CL Brener), UniProt Q7Z1V1); experiment: Binding affinity to Trypanosoma cruzi CYP51 by UV-vis titration method; conditions: read-out: Kd(app)
Trypanosoma cruzi [31] = experiment: Antitrypanosomal activity against Trypanosoma cruzi Y luc infected in mouse assessed as inhibition of parasitemia at 50 mg/kg, po bid in 20% HP-beta-CD administered for 4 consecutive days starting on day 3 of infection measured on day 7 post infection relative to vehicle-treated control; type: functional, organism-based; set-up: dose 50 mg/kg; outline: as §3
[32] = Cmax in mouse at 50 mg/kg, po in 20% Kolliphor; type: ADME, organism-based; set-up: dose 50 mg/kg, route oral; conditions: in vivo; outline: as §1

Sequence of Sterol 14-alpha demethylase (Q7Z1V1 whole entry): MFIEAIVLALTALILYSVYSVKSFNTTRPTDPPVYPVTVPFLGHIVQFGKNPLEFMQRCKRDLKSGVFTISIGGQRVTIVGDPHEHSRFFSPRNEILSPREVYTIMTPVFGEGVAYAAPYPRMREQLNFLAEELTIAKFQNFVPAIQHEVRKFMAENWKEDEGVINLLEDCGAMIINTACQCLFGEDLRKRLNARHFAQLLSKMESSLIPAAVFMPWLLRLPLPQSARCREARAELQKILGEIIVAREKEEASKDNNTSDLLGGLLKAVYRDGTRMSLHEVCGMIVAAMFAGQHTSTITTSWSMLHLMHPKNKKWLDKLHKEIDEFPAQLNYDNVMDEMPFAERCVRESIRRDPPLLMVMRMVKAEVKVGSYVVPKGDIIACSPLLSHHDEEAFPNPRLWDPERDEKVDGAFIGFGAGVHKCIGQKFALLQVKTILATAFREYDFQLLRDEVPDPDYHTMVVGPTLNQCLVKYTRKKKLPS

O=C(N[C@H](Cc1c[nH]c2ccccc12)C(=O)Nc1ccncc1)c1ccc(N2CCN(c3ccc(F)cc3F)CC2)cc1F
AUC(0-t) [1]: 16.7 µM·h
Tmax [2]: 2.33 h
Drug uptake (Liver [3]): Active
Drug uptake (Lung [4]): Active
Activity (C2C12): Non-toxic
Drug uptake [5]: Active
CL/F [6]: 42.8 mL/min/kg
CL/F [7]: 38.8 mL/min/kg
Drug uptake (Liver [8]): Active
Drug uptake (Heart [9]): Active
half-life [10]: 4.39 h
inhibition (Trypanosoma cruzi [11]): Active
Drug uptake [12]: Active
Activity (Mus musculus [13]): Non-toxic
Drug uptake (Intestine [14]): Active
Drug uptake (Lung [15]): Active
Drug uptake [16]: Active
inhibition in vivo at 50 mg/kg (Trypanosoma cruzi [17]): 98.4%
Drug uptake [18]: Active
Activity (Mus musculus [19]): Non-toxic
Tmax [20]: 4.67 h
Cmax [21]: 3.27 µM
Drug uptake (Intestine [22]): Active
Activity (Mus musculus [23]): Non-toxic
AUC(0-t) [24]: 29.6 µM·h
Activity (Mus musculus [25]): Non-toxic
Drug uptake (Heart [26]): Active
Activity (Mus musculus [27]): Non-toxic
half-life [28]: 6.88 h
Activity (Mus musculus [29]): Non-toxic
Kd [30]: ≤ 10 nM
inhibition (Trypanosoma cruzi [31]): Active
Cmax [32]: 5.94 µM
